Key:
[1] = target: Fibroblast growth factor receptor 1 (Homo sapiens) (UniProt P11362); test: Inhibition of FGFR1 assessed as residual activity at 10 uM
Method in brief: (§1)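 Kinase panel screen run as a radioactive activity assay at single compound concentration. Score reported as percent activity remaining relative to DMSO controls (100%).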

[2] = target: Mitogen-activated protein kinase 9 (Homo sapiens) (UniProt P45984); test: Inhibition of JNK2 assessed as residual activity at 10 uM; method in brief: as §1
[3] = target: Insulin-like growth factor 1 receptor (Homo sapiens) (UniProt P08069); test: Inhibition of IGF1R assessed as residual activity at 10 uM; method in brief: as §1
[4] = target: Protein kinase C alpha type (Homo sapiens) (UniProt P17252); test: Inhibition of PKCalpha assessed as residual activity at 10 uM
Method in brief: (§2)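 Panel screen by radioactive kinase assay at a single inhibitor concentration. Score is the percent activity remaining relative to DMSO controls (100%).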

[5] = target: RAC-beta serine/threonine-protein kinase (Homo sapiens) (UniProt P31751); test: Inhibition of PKBbeta assessed as residual activity at 10 uM; method in brief: as §2
[6] = target: MAP kinase-activated protein kinase 2 (Homo sapiens) (UniProt P49137); test: Inhibition of MAPKAPK2 assessed as residual activity at 10 uM; method in brief: as §1
[7] = target: Tyrosine-protein kinase Yes (Homo sapiens) (UniProt P07947); test: Inhibition of YES1 assessed as residual activity at 10 uM; method in brief: as §2
[8] = target: T1, Inhibitor of nuclear factor kappa-B kinase subunit epsilon (Homo sapiens) (UniProt Q14164); test: Inhibition of IKKepsilon assessed as residual activity at 10 uM; method in brief: as §1
T1 sequence (whole entry): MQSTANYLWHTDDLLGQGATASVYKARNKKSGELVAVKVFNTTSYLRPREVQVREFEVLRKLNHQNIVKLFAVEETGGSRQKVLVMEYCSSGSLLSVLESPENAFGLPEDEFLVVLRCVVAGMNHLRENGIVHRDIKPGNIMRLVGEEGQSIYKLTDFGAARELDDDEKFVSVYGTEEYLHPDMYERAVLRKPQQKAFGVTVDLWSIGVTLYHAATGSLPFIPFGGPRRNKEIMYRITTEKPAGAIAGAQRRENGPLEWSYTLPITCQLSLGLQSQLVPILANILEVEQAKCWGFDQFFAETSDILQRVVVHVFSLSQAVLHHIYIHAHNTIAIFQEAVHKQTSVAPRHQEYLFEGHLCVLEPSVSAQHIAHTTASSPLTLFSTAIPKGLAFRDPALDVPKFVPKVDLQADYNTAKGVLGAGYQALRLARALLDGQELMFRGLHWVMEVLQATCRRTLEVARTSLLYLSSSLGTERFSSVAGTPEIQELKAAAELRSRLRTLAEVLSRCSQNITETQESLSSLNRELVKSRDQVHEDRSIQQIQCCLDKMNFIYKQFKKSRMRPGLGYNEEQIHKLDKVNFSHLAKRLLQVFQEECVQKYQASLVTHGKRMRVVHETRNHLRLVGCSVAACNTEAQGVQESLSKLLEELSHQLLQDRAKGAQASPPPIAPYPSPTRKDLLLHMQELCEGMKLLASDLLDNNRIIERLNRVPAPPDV

[9] = target: T2, Serine/threonine-protein kinase Chk1 (Homo sapiens) (UniProt O14757); test: Inhibition of CHK1 assessed as residual activity at 10 uM; method in brief: as §1
T2 sequence (whole entry): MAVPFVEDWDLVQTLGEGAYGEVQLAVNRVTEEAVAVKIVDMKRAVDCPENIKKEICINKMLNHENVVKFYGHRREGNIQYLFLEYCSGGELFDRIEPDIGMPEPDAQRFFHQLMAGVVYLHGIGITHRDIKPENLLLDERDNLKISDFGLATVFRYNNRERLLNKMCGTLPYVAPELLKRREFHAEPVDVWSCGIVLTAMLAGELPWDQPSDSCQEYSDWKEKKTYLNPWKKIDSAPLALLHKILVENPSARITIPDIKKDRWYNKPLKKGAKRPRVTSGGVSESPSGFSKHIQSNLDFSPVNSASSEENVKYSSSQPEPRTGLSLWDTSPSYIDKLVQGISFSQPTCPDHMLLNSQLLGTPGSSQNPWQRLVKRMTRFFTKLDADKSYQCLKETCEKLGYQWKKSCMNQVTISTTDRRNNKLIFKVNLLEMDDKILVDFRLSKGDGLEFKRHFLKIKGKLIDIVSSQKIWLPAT

[10] = target: T3, Dual specificity protein kinase TTK (Homo sapiens) (UniProt P33981); test: Inhibition of TTK assessed as residual activity at 10 uM; method in brief: as §2
T3 sequence (whole entry): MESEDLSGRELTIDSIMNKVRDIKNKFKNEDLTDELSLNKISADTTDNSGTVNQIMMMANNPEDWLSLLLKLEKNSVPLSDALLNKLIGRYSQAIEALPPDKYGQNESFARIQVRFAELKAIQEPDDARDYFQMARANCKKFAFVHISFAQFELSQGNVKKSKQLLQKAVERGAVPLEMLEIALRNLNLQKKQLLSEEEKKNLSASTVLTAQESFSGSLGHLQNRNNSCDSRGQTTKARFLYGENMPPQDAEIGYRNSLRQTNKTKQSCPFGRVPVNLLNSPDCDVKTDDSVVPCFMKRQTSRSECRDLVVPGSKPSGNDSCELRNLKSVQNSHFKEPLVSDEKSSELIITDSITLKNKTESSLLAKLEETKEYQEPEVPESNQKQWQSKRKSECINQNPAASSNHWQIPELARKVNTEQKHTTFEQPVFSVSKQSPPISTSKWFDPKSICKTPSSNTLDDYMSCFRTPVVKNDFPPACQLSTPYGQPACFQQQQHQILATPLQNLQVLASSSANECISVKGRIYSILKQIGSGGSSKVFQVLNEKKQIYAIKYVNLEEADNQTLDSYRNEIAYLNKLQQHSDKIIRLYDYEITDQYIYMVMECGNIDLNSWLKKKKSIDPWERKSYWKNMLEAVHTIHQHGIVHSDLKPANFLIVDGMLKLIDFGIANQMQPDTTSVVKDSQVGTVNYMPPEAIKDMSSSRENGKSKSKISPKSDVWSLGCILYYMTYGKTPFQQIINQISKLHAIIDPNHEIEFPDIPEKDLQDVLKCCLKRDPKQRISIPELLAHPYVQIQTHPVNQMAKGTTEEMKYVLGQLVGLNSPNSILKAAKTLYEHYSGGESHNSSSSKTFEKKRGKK

[11] = Inhibition of PHK assessed as residual activity at 10 uM; method in brief: as §2

Chain of Mitogen-activated protein kinase 9 (Homo sapiens) (P45984 whole entry, looked up): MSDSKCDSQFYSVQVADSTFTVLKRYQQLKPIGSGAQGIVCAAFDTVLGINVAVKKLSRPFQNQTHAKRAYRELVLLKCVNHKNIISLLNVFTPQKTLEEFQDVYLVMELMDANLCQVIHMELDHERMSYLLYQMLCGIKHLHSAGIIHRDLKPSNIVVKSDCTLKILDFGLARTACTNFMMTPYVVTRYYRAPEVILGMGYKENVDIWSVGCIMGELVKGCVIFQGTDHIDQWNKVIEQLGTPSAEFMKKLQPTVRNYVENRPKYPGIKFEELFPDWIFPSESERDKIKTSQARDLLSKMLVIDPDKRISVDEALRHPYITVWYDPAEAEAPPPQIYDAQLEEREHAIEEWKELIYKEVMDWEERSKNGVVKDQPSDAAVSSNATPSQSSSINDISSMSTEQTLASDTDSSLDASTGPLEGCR
Chain of Insulin-like growth factor 1 receptor (Homo sapiens) (P08069 31-736 limits assumed): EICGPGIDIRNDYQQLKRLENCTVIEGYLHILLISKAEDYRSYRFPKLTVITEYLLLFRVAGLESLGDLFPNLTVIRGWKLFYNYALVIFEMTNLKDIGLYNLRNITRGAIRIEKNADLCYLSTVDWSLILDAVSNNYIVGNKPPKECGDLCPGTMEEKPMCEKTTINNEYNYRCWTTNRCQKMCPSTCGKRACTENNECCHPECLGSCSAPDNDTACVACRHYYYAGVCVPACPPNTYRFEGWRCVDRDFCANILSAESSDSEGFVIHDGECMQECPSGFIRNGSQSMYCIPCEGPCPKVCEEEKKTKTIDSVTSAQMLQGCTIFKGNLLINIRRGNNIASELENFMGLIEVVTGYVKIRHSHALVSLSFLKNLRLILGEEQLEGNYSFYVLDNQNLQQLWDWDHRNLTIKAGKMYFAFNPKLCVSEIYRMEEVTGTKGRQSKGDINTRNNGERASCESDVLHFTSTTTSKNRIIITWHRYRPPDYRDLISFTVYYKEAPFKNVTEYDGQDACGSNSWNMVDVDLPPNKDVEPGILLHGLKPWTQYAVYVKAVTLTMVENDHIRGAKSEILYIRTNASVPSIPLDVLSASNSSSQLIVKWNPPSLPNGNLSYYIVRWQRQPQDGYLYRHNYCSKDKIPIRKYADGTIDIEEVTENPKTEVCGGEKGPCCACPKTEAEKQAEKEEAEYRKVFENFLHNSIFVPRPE
Chain of Insulin-like growth factor 1 receptor (Homo sapiens) (P08069 741-1367 limits assumed): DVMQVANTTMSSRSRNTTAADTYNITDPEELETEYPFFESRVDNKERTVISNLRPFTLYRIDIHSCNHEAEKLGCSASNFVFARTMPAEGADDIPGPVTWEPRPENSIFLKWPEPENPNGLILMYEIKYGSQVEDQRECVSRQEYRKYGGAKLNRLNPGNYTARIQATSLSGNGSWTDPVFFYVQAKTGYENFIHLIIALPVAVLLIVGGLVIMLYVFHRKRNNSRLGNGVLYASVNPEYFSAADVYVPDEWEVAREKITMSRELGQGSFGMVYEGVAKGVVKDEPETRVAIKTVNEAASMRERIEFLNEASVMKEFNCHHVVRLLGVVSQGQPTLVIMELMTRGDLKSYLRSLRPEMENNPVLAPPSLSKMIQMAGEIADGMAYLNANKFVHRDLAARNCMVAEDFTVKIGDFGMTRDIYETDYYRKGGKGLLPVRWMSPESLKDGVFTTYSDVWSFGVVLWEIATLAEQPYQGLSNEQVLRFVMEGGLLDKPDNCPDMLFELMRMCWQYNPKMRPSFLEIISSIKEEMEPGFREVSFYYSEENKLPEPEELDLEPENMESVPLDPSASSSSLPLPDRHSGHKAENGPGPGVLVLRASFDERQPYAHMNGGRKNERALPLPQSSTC
Chain of RAC-beta serine/threonine-protein kinase (Homo sapiens) (P31751 whole entry): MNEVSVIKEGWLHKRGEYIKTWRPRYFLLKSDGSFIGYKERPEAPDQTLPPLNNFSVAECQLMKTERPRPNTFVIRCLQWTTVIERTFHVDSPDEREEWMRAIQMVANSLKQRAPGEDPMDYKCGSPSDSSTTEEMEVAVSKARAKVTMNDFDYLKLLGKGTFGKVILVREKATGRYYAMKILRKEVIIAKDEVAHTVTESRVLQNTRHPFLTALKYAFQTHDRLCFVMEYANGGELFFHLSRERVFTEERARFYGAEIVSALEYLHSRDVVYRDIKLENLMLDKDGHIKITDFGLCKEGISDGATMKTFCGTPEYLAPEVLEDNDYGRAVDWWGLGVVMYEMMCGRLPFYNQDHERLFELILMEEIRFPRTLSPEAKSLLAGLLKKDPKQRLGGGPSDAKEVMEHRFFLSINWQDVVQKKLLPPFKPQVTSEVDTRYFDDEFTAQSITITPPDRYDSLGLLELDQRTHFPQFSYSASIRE
Chain of MAP kinase-activated protein kinase 2 (Homo sapiens) (P49137 whole entry, looked up): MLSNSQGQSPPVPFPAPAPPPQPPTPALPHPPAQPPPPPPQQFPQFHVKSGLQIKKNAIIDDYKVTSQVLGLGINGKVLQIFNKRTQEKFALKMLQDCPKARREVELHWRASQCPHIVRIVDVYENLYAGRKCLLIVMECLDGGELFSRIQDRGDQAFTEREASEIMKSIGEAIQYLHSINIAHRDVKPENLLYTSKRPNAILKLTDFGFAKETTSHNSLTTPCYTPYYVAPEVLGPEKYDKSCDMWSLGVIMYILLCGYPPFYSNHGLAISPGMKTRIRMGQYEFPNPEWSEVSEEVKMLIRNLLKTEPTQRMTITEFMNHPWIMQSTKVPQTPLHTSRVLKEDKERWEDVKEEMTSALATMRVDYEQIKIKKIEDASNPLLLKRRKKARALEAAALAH
Chain of Fibroblast growth factor receptor 1 (Homo sapiens) (P11362 22-822 limits assumed): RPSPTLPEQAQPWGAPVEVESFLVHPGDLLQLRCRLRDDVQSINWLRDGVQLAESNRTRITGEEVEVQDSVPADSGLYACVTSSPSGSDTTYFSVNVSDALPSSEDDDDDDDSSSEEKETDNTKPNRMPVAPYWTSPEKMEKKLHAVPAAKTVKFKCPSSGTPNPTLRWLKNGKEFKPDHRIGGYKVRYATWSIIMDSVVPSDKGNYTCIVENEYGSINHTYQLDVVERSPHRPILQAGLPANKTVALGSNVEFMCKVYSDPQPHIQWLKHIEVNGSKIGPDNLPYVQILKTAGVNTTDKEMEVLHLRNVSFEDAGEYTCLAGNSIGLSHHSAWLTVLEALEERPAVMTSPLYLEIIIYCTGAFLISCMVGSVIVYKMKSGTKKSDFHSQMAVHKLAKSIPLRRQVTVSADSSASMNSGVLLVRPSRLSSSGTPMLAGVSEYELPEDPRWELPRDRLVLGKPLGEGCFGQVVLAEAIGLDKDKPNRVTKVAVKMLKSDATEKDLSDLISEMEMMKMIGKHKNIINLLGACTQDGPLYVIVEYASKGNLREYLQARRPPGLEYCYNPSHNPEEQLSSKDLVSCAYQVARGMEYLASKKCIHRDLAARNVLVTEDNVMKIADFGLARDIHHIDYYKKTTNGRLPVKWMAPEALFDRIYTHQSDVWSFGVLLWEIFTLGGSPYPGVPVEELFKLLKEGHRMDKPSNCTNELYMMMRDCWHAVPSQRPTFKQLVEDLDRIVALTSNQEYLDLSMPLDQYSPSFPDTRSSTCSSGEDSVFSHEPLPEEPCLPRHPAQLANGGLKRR
Chain of Tyrosine-protein kinase Yes (Homo sapiens) (P07947 2-543 limits assumed): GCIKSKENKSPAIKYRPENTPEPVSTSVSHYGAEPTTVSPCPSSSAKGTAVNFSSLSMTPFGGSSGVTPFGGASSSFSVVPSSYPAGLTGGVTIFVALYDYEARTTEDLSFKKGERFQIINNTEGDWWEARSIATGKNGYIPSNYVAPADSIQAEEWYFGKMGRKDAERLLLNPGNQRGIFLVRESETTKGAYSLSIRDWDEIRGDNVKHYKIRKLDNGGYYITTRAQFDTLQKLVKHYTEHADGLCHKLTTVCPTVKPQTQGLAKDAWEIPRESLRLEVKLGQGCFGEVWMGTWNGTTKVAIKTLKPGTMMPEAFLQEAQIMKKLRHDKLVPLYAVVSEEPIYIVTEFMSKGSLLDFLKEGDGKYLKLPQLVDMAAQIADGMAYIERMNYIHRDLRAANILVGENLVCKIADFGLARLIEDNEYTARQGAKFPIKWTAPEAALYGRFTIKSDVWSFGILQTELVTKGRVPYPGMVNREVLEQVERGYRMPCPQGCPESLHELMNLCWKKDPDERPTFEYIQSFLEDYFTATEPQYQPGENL

Activity [1] [%] | Activity [2] [%] | Activity [3] [%] | Activity [4] [%] | Activity [5] [%] | Activity [6] [%] | Activity [7] [%] | Activity [8] [%] | Activity [9] [%] | Activity [10] [%] | Activity [11] [%] | Structure (SMILES)
100 | 100 | 65 | 71 | 87 | 100 | 36 | 91 | 68 | 81 | 38 | CN1CCN(CCC(=O)Nc2ccc3c(C#N)cnc(Nc4cccc(Br)c4)c3c2)CC1
51 | 89 | 73 | 69 | 37 | 97 | 32 | 80 | 75 | 74 | 53 | CN(C)C/C=C/C(=O)Nc1ccc2c(C#N)cnc(Nc3cccc(Br)c3)c2c1
99 | 98 | 59 | 70 | 85 | 100 | 36 | 100 | 84 | 96 | 11 | CN(C)CCCC(=O)Nc1ccc2c(C#N)cnc(Nc3cccc(Br)c3)c2c1
